Among all 360,000 compounds or so, about 1,500 (0.42%) were called active. Many of the other results were omitted from the sample, so actives are more common in it than they were. A number with no mark means an inactive call.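 How the source made its calls: active means inhibition above a per-plate cutoff of the control wells' mean inhibition plus 3 SD (cut at about 5.5% in these data); inactive means the rest.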
tested on: methionyl-tRNA synthetase (Trypanosoma brucei brucei); experiment: inhibition of trypanosome methionyl-tRNA synthetase – biochemical, luminescence, primary screen (AID 624268);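 further: 0% = DMSO wells median and 100% = median of wells with control inhibitor compound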; conditions: purified T. brucei MetRS, ATP depletion, Kinase-Glo luminescence; at 11.9 µM; hits give high values
In short: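 Measured by: Kinase-Glo luciferase luminescence reporting remaining unconsumed ATP. Material: purified T. brucei MetRS enzyme. Doses: 11.9 µM compound single dose, 0.9% DMSO. Medium: HEPES buffer containing pyrophosphatase, BSA, spermine, DTT. Times: 15 min preincubation, 2 h reaction, all 25 °C. Reagent: methionine, ATP and bulk E. coli tRNA.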

Compound	inhibition
CCOC(=O)CC1=CC(=O)Nc2ccccc2N1	-0.37%
Cc1ccc(O)c(CNc2nc3ccccc3[nH]2)c1	72.6% (active)
CCN(CC(=O)NCCc1ccccc1)S(=O)(=O)c1ccccc1	1.61%
C[C@@H]1CN([C@H](C)CO)C(=O)CCCn2cc(nn2)CO[C@H]1CN(C)S(C)(=O)=O	-1.67%
Cc1ccc(S(=O)(=O)N(C)C)cc1NC(=O)c1ccc(-n2cncn2)c([N+](=O)[O-])c1	41% (active)
CC(=O)Nc1ccc(NC(=S)NC(=O)c2ccc([N+](=O)[O-])c(C)c2)cc1	-0.17%
COc1ccc(OCC(O)CNC(=O)Nc2ccc(Cl)cc2)cc1 (stereo unspecified)	60.1% (active)
Cc1ccc(S(=O)(=O)c2c[nH]c3ccc(Cl)cc3c2=O)cc1	40.4% (active)
Cc1ccc(N2C(=O)CC(NCc3ccc4c(c3)OCO4)C2=O)cc1Cl (stereo unspecified)	12.1% (active)
O=C(CN1CCC(NC(=O)Nc2ccccc2)CC1)Nc1cccc([N+](=O)[O-])c1	0.83%
CSCCC(NC(=O)c1cc([N+](=O)[O-])cc([N+](=O)[O-])c1)c1nc2ccccc2[nH]1 (stereo unspecified)	3.68%
CCOC(=O)CSc1nc2ccc(C)cc2n2cnnc12	-0.42%
OCCNc1nc2ccccc2n1-c1ncnc2sc3c(c12)CCC3	22.8% (active)
O=C(Nc1ccc(N2CCOCC2)cc1)c1cccc2c(-c3ccc(F)c(F)c3)coc12	-0.14%
NC(=O)c1ccc(-c2csnn2)cc1	-0.49%
CN(C(=O)CSc1nnc(Nc2ccccc2)s1)C1CCS(=O)(=O)C1 (stereo unspecified)	6.74% (active)
O=C(CC(O)(C(F)(F)F)C(F)(F)F)Nc1ccc(Cl)c(Cl)c1	1.83%
CN1CCN(S(=O)(=O)c2ccc3[nH]cc(C(=O)O)c(=O)c3c2)CC1	1.71%
COc1ccc(NC(=O)CN(C)C(=O)c2n[nH]c3ccccc23)cc1	-0.44%
Cc1cc(O)c(NC(=O)c2ccc(C)c([N+](=O)[O-])c2)cc1C	-1.17%
OCC1(CCc2ccccc2)CCN(Cc2ccc3nsnc3c2)CC1	0.28%
O=C1COc2ccc(NC(=O)N3CCN(c4ccc(F)cc4)CC3)cc2N1	-0.82%
O=C(CSCc1ccc([N+](=O)[O-])cc1)NCCSCc1ccccc1	-0.21%

Compound	inhibition
COc1ccc(NC(=O)N2CCCC2C(=O)NCc2ccccc2Cl)cc1 (stereo unspecified)	-0.13%
O=C(NCCc1ccc(C(F)(F)F)cc1)c1ccc2c(c1)OCO2	-0.15%
CCc1cccc(CC)c1NC(=O)COc1ccccc1C(=O)c1cc(C#N)c(=O)n(C2CCCCC2)c1	0.13%
Cc1c(O)c(C)c2c(c1O)C(=O)C[C@@H](c1ccccc1)O2	1.18%
CCc1ccc(NC(=O)N2CCc3ccccc3C2)cc1	-0.43%
COc1ccc(C)cc1-n1nnnc1SCc1nc2ccccc2c(=O)[nH]1	0.31%
O=C(COC(=O)c1ncc(Cl)c(Cl)c1Cl)NNC(=O)c1ccccc1	-0.19%
COC(=O)c1c(CCl)noc1C(=O)NC(C)C	-0.34%
O=C1COc2ccc(C(=O)COC(=O)C3CC(O)CN3S(=O)(=O)c3ccc(Cl)cc3)cc2N1 (stereo unspecified)	0.64%
COc1ccccc1-n1c(SCC(=O)Nc2ccc(Cl)cc2)nc(O)c(Cc2ccccc2)c1=O	55.1% (active)
COc1ccc(-c2[nH]ncc2/C=N/NC(=O)c2cc(Br)ccc2O)c(OC)c1	5.88% (active)
O=C(COC(=O)CCCSc1nc2ccccc2[nH]1)Nc1ccc(Oc2ccccc2)cc1	-0.54%
Cn1ccsc1=NC(=O)c1cc(S(=O)(=O)N2CCOCC2)ccc1Cl	0%
O=C(O)c1ccc(NS(=O)(=O)c2ccc3c(c2)C(=O)c2cc(S(=O)(=O)Nc4ccc(C(=O)O)cc4)ccc2-3)cc1	5.69% (active)
O=C(N[C@H]1CC[C@H](CC(=O)N2CCCCC2)O[C@@H]1CO)c1cccc(F)c1	-0.31%
COc1cccc(NC(=O)CN(C)C(=O)c2cc(C3CC3)nn2-c2ccccc2)c1	-0.11%
Cc1oc(CC(C)C)c(CN2CCCC2)c1C(=O)O	-0.29%
CN(CC(=O)NCc1ccc2c(c1)OCO2)CC(=O)Nc1ccc(F)c(F)c1F	-0.42%
O=C(CCCN1CCc2[nH]c3ccc(F)cc3c2C1)c1ccc(F)cc1	0.35%
O=C(NCc1cccnc1)Nc1cccc(NC(=O)NCc2cccnc2)c1F	-1.05%
CSc1nsc(NC(=O)Nc2ccccc2)n1	19.9% (active)
Nc1cc(N)nc(SCc2cccc(F)c2)n1	-0.35%
O=C(Nc1ccccc1Cl)/C(Cl)=C(\Cl)S(=O)c1ccccc1 (stereo unspecified)	-0.49%

Compound	inhibition
CCOC(=O)C1CCN(S(=O)(=O)c2c(C)noc2C)CC1	-0.02%
C=CCNC(=S)N/N=C/c1ccc(C)s1	-0.64%
O=C(Cc1ccc(S(=O)(=O)N2CCOCC2)s1)NCCOc1ccccc1F	-0.22%
CCNS(=O)(=O)c1ccc(NC(=O)c2cncc(Br)c2)cc1	-0.64%
Cc1ccc(S(=O)(=O)c2c[nH]c3ccc(C)cc3c2=O)cc1	8.92% (active)
Cc1csc(/N=C/N(C)C)c1C#N	-0.21%
O=C(CSc1nnc(-c2c[nH]c3ccccc23)n1-c1ccc(F)cc1)NCc1ccco1	3.05%
CCCCCn1nnnc1-c1nc2cc3ccccc3cc2[nH]c1=O	34.6% (active)
CNC[C@@H]1Oc2c(NS(C)(=O)=O)cccc2C(=O)N([C@@H](C)CO)C[C@H]1C	-0.2%
Cc1cccc(C)c1N1C(=O)CN(Cc2ccccc2)C1=S	-1%
O=C(NCc1cc(C(F)(F)F)cc(C(F)(F)F)c1)C1CC(c2cccc(F)c2)=NO1 (stereo unspecified)	-0.13%
Cc1ccc(S(=O)(=O)N(C)C)cc1NC(=O)c1ccccc1Br	-0.6%
CCSc1nsc(NC(=O)Nc2cccc(C(C)=O)c2)n1	-0.36%
O=C(CSc1nnc(-c2c[nH]c3ccccc23)o1)c1ccccc1	0.1%
O=C(Cc1ccc(S(=O)(=O)N2CCOCC2)s1)Nc1ccc(Br)c(C(F)(F)F)c1	9.17% (active)
Cc1ccccc1OCC(=O)NNC(=O)c1cc(S(=O)(=O)N(C)C)ccc1N1CCCC1	-0.26%
O=C(NNS(=O)(=O)c1ccc(F)cc1)C1CCCCC1	-0.24%
Cn1c(N)c(C(=O)COC(=O)c2cccc(S(=O)(=O)N3CCOCC3)c2)c(=O)n(C)c1=O	0.03%
O=C(Cn1c(-c2cscn2)nc2ccccc21)Nc1ccc(Cl)cc1	4.33%
O=C(c1ccc(N2CCCC2=O)cc1)N1CCN(c2ccc(C(F)(F)F)cc2[N+](=O)[O-])CC1	-0.05%
CC(C)(C)n1cnnc1Sc1ccc([N+](=O)[O-])cn1	-0.07%
O=c1cc(CN2CCCCCCC2)c2c(ccc3ccccc32)o1	0.63%
Cc1cccc(N=Nc2c(O)[nH]c3ccc(F)cc23)c1	0.2%

Compound	inhibition
O=C(CCCOc1ccc(Cl)cc1Cl)NNC(=O)C1CCC1	1.44%
Cc1ccnc2nc(C(=O)OCC(=O)N(CC(C)C)CC(C)C)nn12	-0.19%
CCOC(=O)c1sc(NC(=O)CSc2nc(O)c(Cc3ccccc3)c(=O)[nH]2)nc1C	-1.03%
C/C(=N\Nc1nc2ccccc2[nH]1)c1cccs1	2.21%
O=S(=O)(c1ccc(Cl)cc1)c1nc(-c2ccccc2F)oc1NCCN1CCOCC1	-0.33%
O=C(NCc1ccco1)c1sc2cccc(F)c2c1Cl	-1.04%
COC(=O)[C@H](CCSC)NC(=O)Nc1ccc(OC)cc1	-0.05%
CC(=N\NC(=O)c1cc(Br)ccc1O)/C(=N/O)C(=O)Nc1ccccc1	7.43% (active)
Cc1cc(Nc2cccc(F)c2)n2ncnc2n1	0.76%
O=S(=O)(NCCc1ccc(Cl)cc1)c1cccs1	0.22%
O=[N+]([O-])c1ccc(N2CCN(c3ccc(O)cc3)CC2)c(Cl)c1	7.21% (active)
CCCn1nc(C(=O)NNC(=O)CSCC(=O)Nc2cc(C)on2)c2ccccc2c1=O	-0.27%
Cc1cc(C)cc(NC(=O)N(C)Cc2ccccc2)c1	6.26% (active)
COc1ccc(CCNC(=O)COC(=O)C2CCCCC2)cc1	0.41%
CCN1CCCC1CNc1ncnc2c1[nH]c1ccc(F)cc12 (stereo unspecified)	30.4% (active)
CC1(C)CC(=O)C=C(c2cccc3c2Oc2ccccc2S3)C1	-0.11%
CC(Oc1ccccc1F)C(=O)NN (stereo unspecified)	-0.07%
COC(=O)CN1C(=O)[C@H]2[C@@H](/C=C/c3ccccc3)N3C(=O)CN(CC4CC4)C(=O)[C@@]3(Cc3ccccc3)[C@H]2C1=O	-0.4%
COC(=O)/C(=C\Nc1ccccc1)NC(=O)c1ccc(Cl)cc1Cl	43% (active)
CCN1CCCC1CNC(=O)Cn1cnc2ccc(S(=O)(=O)N3CCC(C)CC3)cc2c1=O (stereo unspecified)	-0.14%
C/C(=C\C(=O)c1ccccc1)Nc1cccc(O)c1	0.01%
C=CCSc1nsc(NC(=O)Nc2cccc(C(C)=O)c2)n1	-1.33%

Source: PubChem BioAssay AID624268 (The Scripps Research Institute Molecular Screening Center, 2012)
